Data on 76 molecules can be found in PubChem BioAssay AID489015 (The Scripps Research Institute Molecular Screening Center, 2010).

Molecules are shown by their SMILES. The source made the active and inactive calls.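 The calls were made as follows: active = malaria parasite growth inhibition in red cells reaching a set limit in at least one replicate; inactive = below that limit in every replicate.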

This experiment deals with P. falciparum 3D7 in RBCs, 3H-hypoxanthine incorporation, 48 h. As to the kind of experiment: P. falciparum growth inhibition in erythrocytes, late-stage follow-up, M18AAP inhibitor project, cell-based, radiolabel, RBCs, powder samples (AID 489015). The following applies: at 10 µM; active compounds read high. Summed up:
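Assay system – P. falciparum 3D7 in erythrocytes · Also added – 3H-hypoxanthine, 0.5 µCi/well · Compound – 10 µM single dose, DMSO ≤1% · Incubation – 48 h compound exposure, 37 °C, 5% CO2, 5% O2 · Signal – 3H-hypoxanthine uptake, beta counting · Repeats – triplicate wells, 2-3 experiments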
Regarding `Cc1cc(C)cc(C(=O)n2cnnc2N)c1`, the growth inhibition was 44.8%.
Then `Cc1cc(OCC(=O)Nn2cnnc2)ccc1Br`, with 3.67% (inactive).
Then `Cc1nc(-c2ccc(O)c(O)c2)cs1`, with 0.778% (inactive); and `Nc1nncn1C(=O)CCCOc1ccc(Cl)cc1Cl`, with 3.17% (inactive); and `Cc1cc(=O)[nH]c(SCC(=O)c2ccc(O)c(O)c2)n1`, with 0.833% (inactive).
Turning to `NCCc1ccc(O)c(O)c1`, the growth inhibition is 0.5% (inactive).
Then `O=C(CSc1ncn[nH]1)Nc1nc(-c2ccccc2)ns1`, with 4.5% (inactive); and `COc1cc(Br)cc(/C=N/c2ncn[nH]2)c1O`, with 4.83% (inactive).
Consider `O=C(COc1ccccc1C(=O)N/N=C/c1ccc(O)c(O)c1)N/N=C/c1ccc(O)c(O)c1`, for which the growth inhibition is 66%.
Then `Cc1c(Cl)cccc1NC(=O)Nn1cnnc1`, with 9.17% (inactive).
Then `Cc1ccc(Cl)cc1NC(=O)Nn1cnnc1`, with 2.5% (inactive); and `O=C(Nc1ccc(Cl)cc1Cl)Nn1cnnc1`, with 0% (inactive).
Then `O=C(NC(=S)Nn1cnnc1)c1ccccc1Br`, with 0% (inactive); and `O=C(Nn1cnnc1)c1csc2ccccc12`, with 0% (inactive).
For `Br/C(C=Nn1cnnc1)=C\c1ccccc1`, the growth inhibition is 71.8%.
Turning to `COc1cc([N+](=O)[O-])ccc1NC(=S)Nn1cnnc1`, the growth inhibition was 8.67% (inactive).
Then `Oc1ccc(CCNc2c3ccccc3nc3ccccc23)cc1O`, with 96.3%; and `O=c1c2c([N+](=O)[O-])cc([N+](=O)[O-])cc2sn1Cc1ccccc1`, with 5.11% (inactive); and `O=C(Nn1cnnc1)c1ccccc1-c1ccccc1`, with 0.5% (inactive).
Then `OC(Cn1cnnc1)c1ccccc1` (stereo unspecified), with 0% (inactive); and `O=C(Nc1ccc(Br)cc1Cl)Nn1cnnc1`, with 4.67% (inactive); and `COc1ccc(NC(=O)NNC(=O)CCc2ccc(O)c(O)c2)cc1OC`, with 5.67% (inactive).
Then `O=C(Nc1ccccc1Cl)Nn1cnnc1`, with 7.83% (inactive); and `Oc1ccc(C2=Nn3c(nnc3-c3ccco3)SC2)cc1O`, with 20.8% (inactive); and `O=C(Nc1cc(Cl)ccc1Cl)Nn1cnnc1`, with 1.5% (inactive).
Regarding `CC1(C)CC(=O)c2c(oc3cc(O)c(O)cc23)C1`, the growth inhibition is 2.83% (inactive).
Then `Oc1cc(O)c2c(c1)O[C@H](c1ccc(O)c(O)c1)[C@H](O)C2`, with 1% (inactive); and `CC1=NNC(=O)/C1=C\c1cn(-c2ccccc2)nc1-c1ccc(F)cc1`, with 20.7% (inactive); and `CN1C(=O)N(c2cccc3ccccc23)C(n2cncn2)C1(C)C` (stereo unspecified), with 0% (inactive).
As for `Cc1ccc(Cl)cc1NC(=S)Nn1cnnc1`, the growth inhibition is 0% (inactive).
Then `COC(=O)CN(n1cnnc1)S(=O)(=O)c1ccc(C)cc1`, with 0% (inactive); and `O=S(=O)(Nn1cnnc1)c1ccccc1`, with 3% (inactive).
Consider `COc1cc([N+](=O)[O-])ccc1NC(=O)Nn1cnnc1`, for which the growth inhibition was 0% (inactive).
Then `O=C(O)c1cn[nH]c1-n1cnnn1`, with 3.83% (inactive).
For the molecule `COc1ccc2nc(C)cc(SCC(=O)N/N=C/c3ccc(O)c(O)c3)c2c1`, the growth inhibition is 3.22% (inactive).
Then `O=C(Nc1ccc(Cl)c(Cl)c1)Nn1cnnc1`, with 5.67% (inactive); and `Oc1ccc(-c2cn3ccccc3n2)cc1O`, with 5.33% (inactive); and `CCC(C)c1ccc(O)c(N)c1` (stereo unspecified), with 95.1%.
Then `O=[N+]([O-])c1cc([N+](=O)[O-])c2cccnc2c1Oc1ccccc1O`, with 13.4% (inactive); and `O=c1[nH]c(=S)[nH]c(O)c1/C=C1\C=c2ccccc2=N1`, with 2.67% (inactive).
Then `Cc1cc(C)n2c(=S)[nH]nc2n1`, with 35.6%.
Regarding `COC(=O)CN(n1cnnc1)S(=O)(=O)c1ccccc1`, the growth inhibition is 1.67% (inactive).
Turning to `Oc1ccc(/C=C/c2cc(O)cc(O)c2)cc1`, the growth inhibition is 1.33% (inactive).
Then `COc1cccc2c(SCC(=O)N/N=C/c3ccc(O)c(O)c3)cc(C)nc12`, with 1.5% (inactive).
Then `CCN(CC)S(=O)(=O)c1ccc(C(=O)Nn2cnnc2)cc1`, with 0.5% (inactive).
Then `CC(C)n1c(SCC(=O)Nc2nncs2)nnc1-c1ccco1`, with 1.33% (inactive); and `Cc1ccc([N+](=O)[O-])cc1-c1[nH]c(-c2ccc(O)c(O)c2)nc1-c1ccccc1`, with 4.11% (inactive); and `O=C(Nc1ccc([N+](=O)[O-])cc1)Nn1cnnc1`, with 28.7% (inactive).
For `O=c1[nH]c(CSc2ncn[nH]2)nc2ccccc12`, the growth inhibition was 1.83% (inactive).
Then `S=C(Nc1cc(Cl)ccc1Cl)Nn1cnnc1`, with 0% (inactive); and `Cc1nc2ccccn2c1C(=O)NNC(=O)Nc1ccccc1`, with 0.667% (inactive).
Then `O=C(Nc1cccc(C(F)(F)F)c1)Nn1cnnc1`, with 0% (inactive); and `Oc1ccc(-c2csc(-c3ccccc3)n2)cc1O`, with 20.6%.
As to `COc1ccc(Cl)cc1NC(=O)Nn1cnnc1`, the growth inhibition is 5.83% (inactive).
Regarding `O=C(CSc1ncn[nH]1)OCN1C(=O)c2ccccc2C1=O`, the growth inhibition was 3% (inactive).
Then `CN1CCc2cccc3c2[C@@H]1Cc1ccc(O)c(O)c1-3`, with 87%; and `COc1cccc(-c2cc(C(=O)Nn3cnnc3)c3ccccc3n2)c1`, with 7.11% (inactive).
Then `Cc1ccc(-n2c(O)c(/C=N/n3cnnc3)c3ccccc3c2=O)cc1`, with 3.33% (inactive).
Then `Oc1ccc(-c2csc(-c3cccnc3)n2)cc1O`, with 7.67% (inactive).
For the molecule `CCc1ccccc1NC(=S)Nn1cnnc1`, the growth inhibition is 0% (inactive).
`O=C(CSc1nnc(-c2ccccc2)o1)Nn1cnnc1`: the growth inhibition is 11% (inactive).
Then `CCOC(=O)C1=C(CS(=O)(=O)c2ccc(F)cc2)NC(=O)NC1c1ccc(O)c(O)c1` (stereo unspecified), with 0.667% (inactive); and `O=c1c(O)c(-c2ccc(O)c(O)c2)oc2cc(O)cc(O)c12`, with 0% (inactive); and `COc1ccc(C(=O)n2cnnc2N)cc1`, with 2.5% (inactive).
Then `CS(=O)(=O)c1ccc2c(c1)sc1nc(=O)c(/C=C3/C=CC(=O)C(O)=C3)c(N)n12`, with 22.6% (inactive).
As for `O=C(CNC(=O)c1ccccc1)NCCc1ccc(O)c(O)c1`, the growth inhibition was 0.333% (inactive).
Then `COC(=O)c1cc(C(=O)Nn2cnnc2)cc([N+](=O)[O-])c1`, with 0% (inactive).
For `O=C(Nc1cccc(Cl)c1Cl)Nn1cnnc1`, the growth inhibition was 1% (inactive).
Then `Cc1cccc(NC(=S)Nn2cnnc2)c1C`, with 16.5% (inactive); and `CC1(C)CC2(CC(c3ccccc3F)c3ccc(O)c(O)c3O2)NC(=S)N1` (stereo unspecified), with 0.167% (inactive); and `O=C(CSc1nc2ccccc2c(=O)[nH]1)c1ccc(O)c(O)c1`, with 8.89% (inactive).
Then `COC(=O)CN(n1cnnc1)S(=O)(=O)c1ccccc1Cl`, with 4.5% (inactive).
Then `O=C(CSc1nn(-c2ccccc2)c(=S)s1)Nn1cnnc1`, with 0% (inactive); and `O=C(O)CSc1ncn[nH]1`, with 2.83% (inactive).
On to `O=C(O)c1ccc(O)c(O)c1`, for which the growth inhibition was 7.17% (inactive).
Then `Cc1ccc(NC(=S)Nn2cnnc2)c(C)c1`, with 0% (inactive).
